The list is not random: actives were taken first. Their share in the collection is about 2.7%.
PAFAH1B3 inh = PAFAH1B3 (human) inhibition. recombinant PAFAH1B3, FP-rhodamine probe, fluorescence polarization. inhibition, % at 3.39 µM. hit rate 0.28% among 340,000;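 active means inhibition above the screen-wide average of all tested compounds plus 3 SD, cut at about 25% in these data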;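 further: 0% = enzyme with DMSO only and 100% = wells lacking PAFAH1B3 protein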
Target sequence (Q15102 whole entry, looked up): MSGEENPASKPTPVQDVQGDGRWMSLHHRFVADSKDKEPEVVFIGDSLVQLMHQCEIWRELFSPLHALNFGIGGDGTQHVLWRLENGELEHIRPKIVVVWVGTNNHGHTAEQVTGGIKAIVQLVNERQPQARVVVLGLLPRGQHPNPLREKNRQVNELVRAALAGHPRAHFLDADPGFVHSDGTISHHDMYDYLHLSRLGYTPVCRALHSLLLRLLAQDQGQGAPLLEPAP
PAFAH1B2 FP inh = PAFAH1B2 (human) inhibition | hit rate 1.2% among 340,000 | P68402 | recombinant PAFAH1B2, FP-rhodamine activity probe, fluorescence polarization | inhibition, % at 3.39 µM;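 active means inhibition above the mean of all tested compounds plus 3 SD, cut at about 24% in these data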;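 further: 0% = enzyme with DMSO and 100% = wells lacking PAFAH1B2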
Target sequence (P68402 whole entry, looked up): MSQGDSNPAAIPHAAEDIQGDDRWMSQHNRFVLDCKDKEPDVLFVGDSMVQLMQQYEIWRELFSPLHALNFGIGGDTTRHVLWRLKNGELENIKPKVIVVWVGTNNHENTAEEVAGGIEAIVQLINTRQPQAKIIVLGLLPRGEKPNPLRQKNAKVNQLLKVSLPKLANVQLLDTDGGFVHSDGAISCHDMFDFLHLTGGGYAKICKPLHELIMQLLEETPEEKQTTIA
PAFAH2 inh = inhibitors of human PAFAH2 | AID 492956 | recombinant PAFAH2, FP-rhodamine activity probe, fluorescence polarization | Q99487 | inhibition, % at 3.39 µM | hit rate 0.99% among 340,000;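 active means inhibition above the mean over all tested compounds plus 3 SD, cut at about 30% in these data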;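 further: inhibitors block probe labeling of enzyme so polarization drops; 0% = enzyme with DMSO and 100% = wells lacking PAFAH2 protein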
pPAFAH FP inh = inhibitors of human plasma PAF acetylhydrolase (pPAFAH). Q13093. recombinant pPAFAH, FP-rhodamine probe fluorescence polarization. inhibition, % at 3.39 µM. hit rate 1.5% among 330,000. AID 463082;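 active means inhibition above the mean inhibition across the screen plus 3 SD, cut at about 25% in these data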;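 further: inhibitors block binding of the rhodamine activity-based probe so polarization drops; 0% = enzyme with DMSO and 100% = wells lacking pPAFAH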
RBBP9 inhibitor = human RBBP9 hydrolase inhibition; O75884; hit rate 0.2% among 220,000; inhibition, % at 7.94 µM; recombinant RBBP9, FP-Rh probe fluorescence polarization;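 active means inhibition above the campaign mean of all tested compounds plus 3 SD, cut at about 14% in these data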;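 further: plate controls were DMSO wells with RBBP9 for no effect and wells lacking RBBP9 protein for full effect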
Target sequence (O75884 whole entry, looked up): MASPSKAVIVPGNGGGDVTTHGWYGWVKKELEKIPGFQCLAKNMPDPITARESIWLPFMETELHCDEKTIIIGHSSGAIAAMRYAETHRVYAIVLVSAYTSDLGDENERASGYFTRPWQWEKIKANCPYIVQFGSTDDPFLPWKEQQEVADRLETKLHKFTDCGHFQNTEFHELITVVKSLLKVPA
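Assay system: recombinant human RBBP9; Reagent: Serine-hydrolase probe FP-Rh, 375 nM pre-mixing; Doses: 7.94 µM single dose, 0.794% DMSO; Incubation: 30 min then 45 min, 25 °C; Detection: fluorescence polarization (mP), excitation 525 nm, emission 598 nm; Evaluation: percent inhibition from mP, scaled between DMSO and no-protein wells.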
PAFAH2 FP conf = confirmation of human PAFAH2 inhibitors | shares compounds with PAFAH2 inh | recombinant PAFAH2, FP-rhodamine activity probe, fluorescence polarization | inhibition, % at 3.39 µM | hit rate 65% among 2,300 | AID 493030;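 active means mean inhibition over three repeats above a set limit taken from the earlier primary screen, cut at about 30% in these data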;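 further: inhibitor blocks binding of rhodamine activity probe so polarization falls; 0% = enzyme with DMSO and 100% = wells lacking PAFAH2 protein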
* hit, by the source's call.

COc1cc(/C=C/C(=O)O)cc(S(=O)(=O)NCc2ccc3c(c2)OCO3)c1OC was read as PAFAH1B3 inh 6, PAFAH1B2 FP inh 8, PAFAH2 inh 1, pPAFAH FP inh -3 and RBBP9 inhibitor -6.
`COc1ccc(C(=O)OCC(=O)Nc2ccc3c(c2)OCO3)cc1S(=O)(=O)N1CCOCC1` gave PAFAH1B3 inh 4, PAFAH1B2 FP inh 3, PAFAH2 inh 82* and PAFAH2 FP conf 82*.
`COc1ccc(CCNC(=O)c2nnc(Cc3c(F)cccc3Cl)o2)cc1OC` gave PAFAH1B3 inh 3, PAFAH1B2 FP inh 4, PAFAH2 inh 6, pPAFAH FP inh 3 and RBBP9 inhibitor 2.
`O=C(C[C@H]1C/C=C\CC[C@H](Cc2ccc(F)cc2)C(=O)OC[C@H]2CCCN2C1=O)N[C@H](CO)Cc1ccccc1` gave PAFAH1B3 inh 6, PAFAH1B2 FP inh 7, PAFAH2 inh 8 and pPAFAH FP inh 9.
For COc1cc(OC)c(C(=O)OCC(=O)NC2CCCCCCC2)cc1OC the results were PAFAH1B3 inh 10, PAFAH1B2 FP inh 3, PAFAH2 inh 75*, pPAFAH FP inh 14 and PAFAH2 FP conf 83*.
For O=C(COC(=O)/C=C/c1ccc(Cl)cc1)NC1CCCCCC1 the results were PAFAH1B3 inh 6, PAFAH1B2 FP inh 5, PAFAH2 inh 79*, pPAFAH FP inh 6 and PAFAH2 FP conf 71*.
`Cc1ccc(NC(=O)COC(=O)C2CC2C)c(S(=O)(=O)N2CCCCC2)c1` (stereo not given) gave PAFAH1B3 inh 0, PAFAH1B2 FP inh -11, PAFAH2 inh 82*, pPAFAH FP inh 5, RBBP9 inhibitor -7 and PAFAH2 FP conf 78*.
`CC(C)NC(=O)COC(=O)c1cccc(NS(=O)(=O)/C=C/c2ccccc2)c1` gave PAFAH1B3 inh -5, PAFAH1B2 FP inh 4, PAFAH2 inh 37*, pPAFAH FP inh 15, RBBP9 inhibitor -5 and PAFAH2 FP conf 18.
NNC(=O)/C(=C/c1cccs1)NC(=O)c1ccccc1Cl was read as PAFAH1B3 inh -3, PAFAH1B2 FP inh 1, PAFAH2 inh -1, pPAFAH FP inh 0 and RBBP9 inhibitor -1.
Screening CC(=O)N(NC(=O)c1ccc(C)cc1)C1CC(=O)N(c2ccccc2Cl)C1=O (stereo not given) returned PAFAH1B3 inh -2, PAFAH1B2 FP inh 7, PAFAH2 inh 4, pPAFAH FP inh 0 and RBBP9 inhibitor -2.
Screening COc1ccccc1NC(=O)COC(=O)c1ccc2c(c1)OCCO2 returned PAFAH1B3 inh -2, PAFAH1B2 FP inh 2, PAFAH2 inh 6 and pPAFAH FP inh 3.
Screening Cc1cc(=O)[nH]c(N/N=C/c2cc(C)n(CC(F)(F)F)c2C)n1 returned PAFAH1B3 inh 5, PAFAH1B2 FP inh 7, PAFAH2 inh 0, pPAFAH FP inh 3 and RBBP9 inhibitor 3.
Screening Cc1c(C(c2cccc(Br)c2)c2c(C)n(C)n(-c3ccccc3)c2=O)c(=O)n(-c2ccccc2)n1C returned PAFAH1B3 inh 4, PAFAH1B2 FP inh 2, PAFAH2 inh 39*, pPAFAH FP inh 1 and PAFAH2 FP conf 20.
`Cc1ccc(NC(=S)NCCSc2ccc(Cl)cc2)c(C)c1` gave PAFAH1B3 inh 3, PAFAH1B2 FP inh 15, PAFAH2 inh -3, pPAFAH FP inh 0 and RBBP9 inhibitor -3.
Cc1cccnc1NC(=O)c1ccc(OCc2c(C)noc2C)cc1 was read as PAFAH1B3 inh 5, PAFAH1B2 FP inh -3, PAFAH2 inh 2 and pPAFAH FP inh 7.
Screening COc1cc(/C=C/C(=O)OCC(=O)Nc2ccc([N+](=O)[O-])cc2)ccc1O returned PAFAH1B3 inh 5, PAFAH1B2 FP inh 1, PAFAH2 inh 78*, pPAFAH FP inh 6, RBBP9 inhibitor -9 and PAFAH2 FP conf 81*.
Screening O=C(CSc1nnc(CNC(=O)c2ccco2)o1)Nc1nc2ccccc2s1 returned PAFAH1B3 inh -2, PAFAH1B2 FP inh 3, PAFAH2 inh -2, pPAFAH FP inh 2 and RBBP9 inhibitor -5.
O=C(NCCSc1ccccc1)c1ccccc1F was read as PAFAH1B3 inh 1, PAFAH1B2 FP inh 5, PAFAH2 inh 2 and pPAFAH FP inh 1.
`COc1ccccc1NS(=O)(=O)c1ccc(-c2cnc(C3CC3)o2)cc1` gave PAFAH1B3 inh 9, PAFAH1B2 FP inh 4, PAFAH2 inh 24 and pPAFAH FP inh -5.
Screening O=c1oc(-c2ccc(Br)cc2)nc2ccccc12 returned PAFAH1B3 inh 4, PAFAH1B2 FP inh -5, PAFAH2 inh 76*, pPAFAH FP inh -6 and PAFAH2 FP conf 70*.
For COc1cccc(/C=C/C(=O)OCC(=O)c2c(N)n(C)c(=O)n(C)c2=O)c1 the results were PAFAH1B3 inh 0, PAFAH1B2 FP inh -6, PAFAH2 inh 5 and pPAFAH FP inh -8.
Screening COC(=O)C1=C(C(=O)OC)[C@@H]2Nc3ccccc3[C@@]23C[C@@H](C(=O)OC)N(C(C)=O)C3=N1 returned PAFAH1B3 inh 4, PAFAH1B2 FP inh 5, PAFAH2 inh 6 and pPAFAH FP inh 4.
For COC(=O)c1ccc(CNC(=O)COC(=O)c2ccc(N(C)C)cc2)cc1 the results were PAFAH1B3 inh 9, PAFAH1B2 FP inh 8, PAFAH2 inh 44*, pPAFAH FP inh 6, RBBP9 inhibitor 4 and PAFAH2 FP conf 40*.
For NC(=O)c1sc2nc3c(c(-c4ccco4)c2c1N)CCC3 the results were PAFAH1B3 inh 24, PAFAH1B2 FP inh 9, PAFAH2 inh 44*, pPAFAH FP inh 20, RBBP9 inhibitor -4 and PAFAH2 FP conf 7.
For Cc1noc(C)c1C(=O)OCC(=O)Nc1c(F)cccc1F the results were PAFAH1B3 inh 3, PAFAH1B2 FP inh 0, PAFAH2 inh -6, pPAFAH FP inh 3 and RBBP9 inhibitor -10.
Screening CCOC(=O)Cn1c(=S)[nH]c2c(oc3ccc(Cl)cc32)c1=O returned PAFAH1B3 inh 7, PAFAH1B2 FP inh 4, PAFAH2 inh 7, pPAFAH FP inh 2 and RBBP9 inhibitor -2.
For CCNc1ccc(C(=O)OCC(=O)NC(=O)NCC(C)C)cc1[N+](=O)[O-] the results were PAFAH1B3 inh 8, PAFAH1B2 FP inh 3, PAFAH2 inh 33*, pPAFAH FP inh 0, RBBP9 inhibitor -5 and PAFAH2 FP conf 27.
`Cc1cccc(C(=O)Nc2sc(C)c(-c3ccccc3)c2C#N)c1` gave PAFAH1B3 inh -4, PAFAH1B2 FP inh 1, PAFAH2 inh 47*, pPAFAH FP inh -1, RBBP9 inhibitor -13 and PAFAH2 FP conf -1.
Screening O=C(COC(=O)C1=Cc2ccccc2OC1)NCc1ccccc1 returned PAFAH1B3 inh 0, PAFAH1B2 FP inh 2, PAFAH2 inh 31*, pPAFAH FP inh 3 and PAFAH2 FP conf 23.
